RGS4 block: human RGS4 inhibition; AID 463165; B-score at 10 µM; HEK293 M3R/RGS4 inducible, Fluo-4 calcium flux; hits give high values; triggered by carbachol at its EC20; 0.45% of 310,000 active; P49798;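 active = B-score, a plate-corrected calcium signal, over three deviations above library mean, with baseline fluorescence within five deviations of library mean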;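 also: RGS4 expression induced by doxycycline in cells with stable M3 receptor; B-score is computed from the integrated fluorescence ratio over baseline after carbachol; higher B-score means a larger calcium signal and so more RGS4 inhibition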
Target sequence (P49798 whole entry, looked up): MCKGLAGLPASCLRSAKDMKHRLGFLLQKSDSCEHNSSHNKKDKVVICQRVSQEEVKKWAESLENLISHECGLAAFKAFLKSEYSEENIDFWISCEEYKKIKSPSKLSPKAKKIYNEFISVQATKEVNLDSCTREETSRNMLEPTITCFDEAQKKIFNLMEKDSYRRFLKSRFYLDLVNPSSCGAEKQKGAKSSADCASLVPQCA
MrgX1 PAM: human MrgX1 positive allosteric modulation, primary screen | Q96LB2 | MrgX1-HEK293, Fluo-4 calcium flux, FDSS; hits give high values | B-score at 10 µM | 0.63% of 310,000 active;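 active = plate-corrected calcium response at least 3 library SD above typical, normal starting fluorescence, not activating the receptor alone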;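 also: compound read alongside a low EC10 to EC30 dose of BAM8-22 agonist; peak minus trough fluorescence over baseline measured at the second addition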
Target sequence (Q96LB2 whole entry, looked up): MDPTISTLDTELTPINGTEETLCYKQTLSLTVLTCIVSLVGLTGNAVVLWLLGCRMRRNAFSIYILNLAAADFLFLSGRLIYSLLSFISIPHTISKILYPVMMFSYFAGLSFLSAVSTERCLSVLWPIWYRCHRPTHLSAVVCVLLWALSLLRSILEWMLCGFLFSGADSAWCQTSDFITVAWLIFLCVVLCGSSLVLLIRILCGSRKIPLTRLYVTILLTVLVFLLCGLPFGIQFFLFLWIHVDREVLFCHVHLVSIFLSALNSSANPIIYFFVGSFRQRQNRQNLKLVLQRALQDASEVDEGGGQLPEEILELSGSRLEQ
MrgX1 antag: blocks BAM8-22 activation of human MrgX1 receptor; MRGX1-HEK293 calcium flux, Fluo-4, BAM8-22 antagonism; hits give low values; B-score at 10 µM; Q96LB2; 1.3% of 310,000 active;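 active = calcium-response B-score plate-corrected more than 3 library SD below zero, starting fluorescence within 5 deviations, no agonist response on first addition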;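 also: peak minus trough fluorescence over baseline after final BAM8-22 challenge near maximal dose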
RGS4 pot: RGS4 potentiation or activation | HEK293 M3R/inducible RGS4, carbachol calcium flux Fluo4; hits give low values | B-score at 10 µM | 0.92% of 310,000 active | AID 463111;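 active = B-score of the integrated calcium signal more than 4 SD below the library mean, with starting fluorescence not abnormally high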;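 also: negative B-score means reduced calcium response which marks RGS4 activation or potentiation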
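Reagent: ECmax carbachol challenge; Test system: M3R-expressing HEK293 line, RGS4 induced by doxycycline; Schedule: overnight RGS4 induction, 30 min dye load 37 °C, 20 min compound RT; Detection: calcium dye Fluo4 fluorescence; Read-out: Agonist-evoked peak-minus-minimum fluorescence over baseline, integrated ratio, B score.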
MrgX1 ag: agonists of human MrgX1 receptor | Q96LB2 | MrgX1-HEK293 cells, Fluo-4 calcium fluorescence, agonist mode; hits give high values | B-score at 10 µM | 0.44% of 310,000 active;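 active = calcium response B-score plate-corrected fluorescence ratio at least 3 library SD, with starting fluorescence B-score inside 5 SD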
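System – MrgX1-expressing HEK293 cells · Incubation – cells plated overnight, dye loaded 0.5 h 37 °C, 0.5 h room temperature · Technique – kinetic Fluo-4 NW fluorescence of intracellular calcium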
Of the large screens only hits and unclear results are named; the others gave an inactive call; ! = not active in a repeat. A selection: hits, their analogues and other compounds. The true share with any hit is near 3.5%.

CN1CCN(c2ccc(NC(=O)c3ccc(Oc4ccccc4)cc3)cc2)CC1	RGS4 pot -7.7
CC1=NN(c2ccccc2)C(=O)/C1=C/c1cccc(C)c1	none
CC#CCCc1nc2ccccc2c(=O)n1N	MrgX1 antag -6
O=C(/C=C/Nc1ccc(Br)cc1F)c1ccccc1	MrgX1 antag -5.95
O=[N+]([O-])c1ccc(CSc2ncnc3c2ncn3[C@@H]2O[C@H](CO)[C@@H](O)[C@H]2O)cc1	none (no result: RGS4 block, RGS4 pot)
COc1cccc(CN2C(=NC(=O)C3CC3)SC3CS(=O)(=O)CC32)c1 (stereo unspecified)	none
CCn1cc([N+](=O)[O-])c(C(=O)N2N=C(c3ccc4ccccc4c3)CC2c2cc(Br)ccc2O)n1 (stereo unspecified)	none
O=C(O)c1cc(S(=O)(=O)N2CC3CC3C2C(=O)O)c(Cl)cc1Cl (stereo unspecified)	none
COC(=O)c1cc2c(=O)c3ccccc3oc2nc1/C=C/N(C)C	MrgX1 ag 67.5
O=C(NCc1ccncc1)C1CCCN(S(=O)(=O)c2cc(Cl)ccc2Cl)C1 (stereo unspecified)	none
Cc1[nH]n(-c2ccccc2)c(=O)c1C(c1ccccc1[N+](=O)[O-])C(C#N)C#N (stereo unspecified)	MrgX1 ag 36
CSc1nnc2c3cc(F)ccc3n(Cc3ccccc3)c2n1	none
O=C(Nc1cccnc1)c1ccc2nc(-c3ccccc3)c(-c3ccccc3)nc2c1	RGS4 pot -9.8
CCOc1ccc(C(C)=O)cc1Cc1c(O)nc(N)[nH]c1=O	MrgX1 antag -5.2
CCCCCCCCCCCCCCCCn1cc[n+](C)c1	MrgX1 antag -7.3!, RGS4 pot -9.5!
O=C(CN1CCCCC1)N1CCCc2ccccc21	none
CCOC(=O)CSc1nc2sc3c(c2c(=O)n1C1CCCCC1)CCN(C)C3	RGS4 pot -10
CCCCN(C(=O)COC(=O)COc1c(C)cc(C)cc1C)c1c(N)n(CCC)c(=O)[nH]c1=O	MrgX1 antag -8.25
Cc1c(Cc2ccccc2)sc(/N=C/c2c(O)ccc3ccccc23)c1C(N)=O	MrgX1 antag -7.62
O=c1c2cc(Br)ccc2nc(-c2ccc([N+](=O)[O-])cc2)n1O	MrgX1 ag 133
COc1ccc(CNC(=O)C(=O)NCC2OCCN2S(=O)(=O)c2ccc(OC)cc2)cc1 (stereo unspecified)	none
CCCCCCN1C=CC=C/C1=C/C=C(C#N)C#N	MrgX1 antag -8.12
CCCc1cc(=O)oc2cc(OC(=O)CN3C(=O)NC4(CCCC4)C3=O)ccc12	MrgX1 antag -8.6
COc1ccc(-c2cc([C@H]3[C@@H]4C=CCC[C@@]4(C)C(=O)N3Cc3ccccc3)ccc2F)cc1	MrgX1 antag -5.4
CC1CCC(C(C)C)C(OC(=O)Cn2c(-c3ccccc3)[n+](C)c3ccccc32)C1 (stereo unspecified)	MrgX1 antag -7.5
O=C(NCCO)Nc1ccc2nsnc2c1	none
Cc1ccc(CCC(=O)Nc2ccc(C)c(C)c2)o1	none
NC(N)=N/N=C/c1ccc(OCc2ccccc2Cl)cc1	RGS4 pot -10.3
C=CCn1c(=O)c(C(=O)NCc2ccccc2)c(O)c2ccccc21	RGS4 pot -7.1
CCOC(=O)c1c(C)[nH]c(C(=O)OC(C)C(=O)Nc2ccccc2OC)c1C (stereo unspecified)	none
COc1cccc(CC(NC(C)=O)C(=O)NC2CCN(C(=O)c3ccncc3)CC2)c1OC (stereo unspecified)	none (no result: MrgX1 PAM, MrgX1 antag, MrgX1 ag)
Cc1nn(C(C)C(=O)NC(C)CCc2ccccc2)c(=O)c2cc3occc3n12 (stereo unspecified)	MrgX1 antag -7.6
Cc1cc(C)c(NS(=O)(=O)c2ccc(NC(=O)CCC(=O)O)cc2)c(C)c1	none
COc1ccc(/C=N/Nc2nc(C)cc(-c3ccccc3)n2)cc1OC	RGS4 pot -7.28
O=C(c1cccs1)N1CCc2c([nH]c3ccccc23)C1c1ccccn1 (stereo unspecified)	none
CC(C)CSC1=NSC2=NC(=O)/C(=C\c3ccccc3)C(=N)N12	MrgX1 ag 27
COc1ccccc1N(C)S(=O)(=O)c1ccc(C(=O)N2CCCc3ccccc32)cc1	none
O=C(CN1C(=O)CSc2ccc(S(=O)(=O)N3CCOCC3)cc21)NCc1ccc(Cl)cc1	none
Cc1nc2ccccc2c2oc(C(=O)N3CC(C)CC(C)C3)cc12 (stereo unspecified)	none
Cc1cc(C)c(C#N)c(SCc2c(F)cccc2[N+](=O)[O-])n1	MrgX1 antag -5.74
COC(=O)/C=C1\OC(c2ccccc2)=CC1=O	RGS4 block 26
Cc1nn(C)c(C(=O)N/N=C/c2cc3c(cc2Br)OCO3)c1Br	none
O=C(Nc1cccc(S(=O)(=O)N2CCOCC2)c1)C1=NN(c2ccccc2)C(=O)CC1	none
CCCCNC(=O)N1CCN(c2ccnc3cc(Cl)ccc23)CC1	none
CN(C(=O)c1cc(COc2ccc(F)cc2Cl)on1)C1CCCc2ccccc21 (stereo unspecified)	RGS4 pot -7.2
CCC(C(=O)OCC(=O)N(CCOC)c1c(N)n(Cc2ccccc2)c(=O)[nH]c1=O)c1ccccc1 (stereo unspecified)	none
COc1cc(N(C(=O)Cc2cccs2)C(C(=O)NC2CCCCC2)c2ccc(C)cc2)ccc1-n1cnnn1 (stereo unspecified)	MrgX1 antag -6.3
CC1Oc2ccccc2C=C1/C=N/Nc1ccc(C(=O)O)cc1 (stereo unspecified)	none
O=c1c2ccc(Cl)cc2nc(-c2ccc([N+](=O)[O-])cc2)n1O	MrgX1 ag 53.5
COCCCNC(=O)N1c2ccccc2Sc2ccccc21	none
Cc1cccc(C(=O)NC(=S)NNC(=O)COc2c(C)cccc2C)c1	MrgX1 ag 27
CC(C)c1ccc2nc3sc(C(=O)N4CCc5ccccc5C4)c(N)c3cc2c1	MrgX1 antag -5.85
Cc1ccc(NC(=O)CN2c3cccc4cccc(c34)S2(=O)=O)cc1S(=O)(=O)N1CCOCC1	none
CCOC(=O)N1CCN(c2nc(-c3ccccc3)c3ccccc3n2)CC1	none
CCc1nc(SCc2ccccc2C)n[nH]1	none
COc1cc(/C=N/N=C(N)N)ccc1OCc1ccc(Cl)cc1	MrgX1 ag 29.8
O=C(Nc1ccccc1N(C(=O)c1ccco1)S(=O)(=O)c1cccs1)c1ccco1	MrgX1 PAM 11.5
O=C(NC(=S)NC1CC1)c1cccnc1	MrgX1 antag -4.7
CC1Cc2ccccc2N1Cc1cc(=O)n2ccsc2n1 (stereo unspecified)	none (no result: RGS4 block, RGS4 pot)
COc1cccc(-c2nn(-c3ccccc3)cc2C(=O)O)c1	none
Cc1ccccc1OCC(=O)Nc1ccccc1N1CCCCC1	none
CCCCOc1ccc(/C=C2/Sc3ccccc3C2=O)cc1	none
COc1ccccc1-n1nnnc1SCC(=O)Nc1ccc(C)c(N)c1	none
O=c1c(/C=N/OCc2ccc(Cl)cc2Cl)c[nH]n1-c1cccc(Cl)n1	MrgX1 ag 45
